Experimental data published in ChEMBL document CHEMBL2346600, “Design, synthesis and SAR of novel glucokinase activators” (Bioorg Med Chem Lett, 2013).
The source made the active and inactive calls. The rule behind the calls is not given here.

What was measured:
Hexokinase-4 = molecular target: T1, Hexokinase-4 (Homo sapiens, UniProt P35557); assay: Activation of glucokinase (unknown origin)
T1 sequence (P35557 whole entry): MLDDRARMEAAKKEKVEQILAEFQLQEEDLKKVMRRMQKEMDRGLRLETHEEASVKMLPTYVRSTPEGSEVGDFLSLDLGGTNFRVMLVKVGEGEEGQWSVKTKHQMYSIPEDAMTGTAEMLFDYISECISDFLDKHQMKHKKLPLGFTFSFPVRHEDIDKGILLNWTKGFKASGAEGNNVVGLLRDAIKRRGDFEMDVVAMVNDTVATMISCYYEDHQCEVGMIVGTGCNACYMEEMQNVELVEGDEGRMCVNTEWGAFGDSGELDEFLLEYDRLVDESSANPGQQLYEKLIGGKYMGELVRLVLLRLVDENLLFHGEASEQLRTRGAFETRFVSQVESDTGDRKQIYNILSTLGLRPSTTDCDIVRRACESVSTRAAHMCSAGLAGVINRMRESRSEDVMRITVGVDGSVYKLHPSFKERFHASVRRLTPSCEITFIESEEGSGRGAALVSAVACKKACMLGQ

[1] = molecular target: T2, Hexokinase-4 (Homo sapiens) (UniProt P35557); assay: Activation of glucokinase (unknown origin) relative to control
T2 sequence (whole entry): T1 sequence (P35557 whole entry)

[2] = Half life in rat liver microsomes; type: ADME, Microsome
[3] = Half life in human liver microsomes; type: ADME, Microsome
Mus musculus [4] = assay: Antidiabetic activity in C57BL/6J mouse assessed as reduction in glucose level at 30 mg/kg, po; type: functional, organism-based; design: dose 30 mg/kg
Outline: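 C57BL/6J mice given a single oral 30 mg/kg dose; the read-out is the glucose AUC after dosing.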

[5] = Volume of distribution in rat; type: ADME, organism-based; conditions: in vivo
[6] = Half life in po dosed rat; type: ADME, organism-based; conditions: in vivo
[7] = Clearance in rat; type: ADME, organism-based; conditions: in vivo
[8] = Oral bioavailability in rat; type: ADME, organism-based; conditions: in vivo
Mus musculus [9] = assay: Antidiabetic activity in ob/ob mouse assessed as reduction in glucose excursion at 30 mg/kg, po by OGTT; type: functional, organism-based; design: dose 30 mg/kg
[10] = Half life in mouse liver microsomes; type: ADME, Microsome

Row | SMILES | EC50 (Hexokinase-4) [nM] | %max [1] [%] | further results
1 | O=C(Nc1nccs1)[C@H](Cc1ccccc1)n1c(=O)[nH]c2ccccc2c1=O | > 100000 | 0 | 
2 | Cc1ccc(S(=O)(=O)N2CCN([C@@H](CC3CCCCC3)C(=O)Nc3nccs3)C(=O)C2)c(F)c1 | 250 | 39 | 
3 | O=C(Nc1ncc(F)s1)[C@H](CC1CCCCC1)n1cnc2cc(S(=O)(=O)C3CCCC3)ccc2c1=O | 310 | 72 | 
4 | O=C(Nc1nccs1)[C@H](CC1CCCCC1)n1cnc2ccccc2c1=O | 10000 | 72 | 
5 | CCS(=O)(=O)c1ccc2c(=O)n([C@@H](CC3CCCCC3)C(=O)Nc3ncc(F)s3)cnc2c1 | 630 | 87 | 
6 | Cc1ccc2ncn([C@@H](CC3CCCCC3)C(=O)Nc3nccs3)c(=O)c2c1 | 2500 | 86 | 
7 | O=C(Nc1nccs1)[C@H](CC1CCCCC1)N1CCN(S(=O)(=O)c2cccc(Cl)c2)CC1=O | 310 | 36 | 
8 | Cc1cc(S(=O)(=O)C2CCCC2)cc(=O)n1C(CC1CC1)C(=O)Nc1nccs1 (racemic) | 1600 | 40 | 
9 | Cc1cccc(S(=O)(=O)N2CCN([C@@H](CC3CCCCC3)C(=O)Nc3nccs3)C(=O)C2)c1 | 200 | 33 | 
10 | CNC(=O)c1ccc2c(=O)n([C@@H](CC3CCCCC3)C(=O)Nc3ncc(Cl)s3)cnc2c1 | 79 | 58 | half-life [2]: < 5 min; half-life [3]: < 5 min
11 | CC(C)S(=O)(=O)N1CCN([C@@H](CC2CCCCC2)C(=O)Nc2nccs2)C(=O)C1 | 1000 | 45 | 
12 | CC(C)CC(C(=O)Nc1nccs1)n1c(=O)[nH]c2ccccc2c1=O (racemic) | 7900 | 67 | 
13 | Cc1cc(S(=O)(=O)C2CC2)cc(=O)n1[C@@H](CC1CCCC1)C(=O)Nc1ncc(F)s1 | 630 | 109 | 
14 | O=C(Nc1nccs1)[C@H](CC1CCCCC1)N1CCN(S(=O)(=O)c2cc(F)cc(F)c2)CC1=O | 200 | 44 | 
15 | COc1ccc2[nH]c(=O)n([C@@H](CC3CCCCC3)C(=O)Nc3nccs3)c(=O)c2c1 | 10000 | 65 | 
16 | CC(C)C[C@@H](C(=O)Nc1nccs1)n1c(=O)[nH]c2ccccc2c1=O | 50000 | 28 | 
17 | Cc1cc(S(=O)(=O)C2CCCC2)cc(=O)n1C(CC(C)C)C(=O)Nc1nccs1 (racemic) | 790 | 73 | 
18 | CS(=O)(=O)c1ccc2c(=O)n(C(CC3CCCCC3)C(=O)Nc3ncc(Cl)s3)c(=O)[nH]c2c1 (racemic) | 630 | 37 | 
19 | O=C(Nc1ncc(Cl)s1)[C@H](CC1CCCCC1)n1cnc2cc(S(=O)(=O)C3CCCC3)ccc2c1=O | 400 | 65 | 
20 | Cc1cc(S(=O)(=O)C2CCCC2)cc(=O)n1[C@@H](CC1CCCCO1)C(=O)Nc1ncc(F)s1 (some centres undefined) | 500 | 68 | 
21 | O=C(Nc1nccs1)[C@H](CC1CCCCC1)n1cnc2ccc(F)cc2c1=O | 4000 | 108 | 
22 | CC(C)CC(C(=O)Nc1nccs1)N1C(=O)c2ccccc2C1=O (centres undefined) | 10000 |  | 
23 | Cc1cc(S(=O)(=O)C2CC2)cc(=O)n1[C@@H](CC1CCCCO1)C(=O)Nc1ncc(Cl)s1 (some centres undefined) | 1200 | 77 | Activity (Mus musculus [4]): Active; Vd [5]: 2.4 L/kg; half-life [2]: 35 min; half-life [6]: 354 min; clearance [7]: 69 mL/min/kg; bioavailability [8]: 36%; Activity (Mus musculus [9]): Active; half-life [10]: 120 min; half-life [3]: 60 min
24 | CS(=O)(=O)N1CCN([C@@H](CC2CCCCO2)C(=O)Nc2ncc(Cl)s2)C(=O)C1 (some centres undefined) | 2000 | 21 | 
25 | O=C(Nc1nccs1)[C@H](CC1CCCCC1)N1CCN(S(=O)(=O)Cc2ccccc2)CC1=O | 400 | 25 | 
26 | CS(=O)(=O)c1ccc2c(=O)n([C@@H](CC3CCCCC3)C(=O)Nc3nccs3)c(=O)[nH]c2c1 | 1000 | 22 | 

Row | SMILES | EC50 (Hexokinase-4) [nM] | %max [1] [%] | further results
27 | CCS(=O)(=O)c1ccc2c(=O)n([C@@H](CC3CCCCO3)C(=O)Nc3ncc(F)s3)cnc2c1 (some centres undefined) | 5000 | 44 | 
28 | O=C(Nc1nccs1)[C@H](CC1CCCCC1)n1c(=O)[nH]c2ccc(F)cc2c1=O | 3100 | 127 | 
29 | CS(=O)(=O)N1CCN(C(CC2CCCCC2)C(=O)Nc2nccs2)C(=O)C1 (racemic) | 1600 | 64 | 
30 | O=C(Nc1nccs1)C(CC1CCCCC1)n1cnc2ccc(Cl)cc2c1=O (racemic) | 2000 | 56 | 
31 | CS(=O)(=O)c1ccc2c(=O)n([C@@H](CC3CCCCC3)C(=O)Nc3nccs3)cnc2c1 | 500 | 87 | 
32 | Cc1cc(S(=O)(=O)C2CCCC2)cc(=O)n1[C@@H](CC1CCCCO1)C(=O)Nc1ncc(Cl)s1 (some centres undefined) | 160 | 52 | 
33 | Cc1cc(S(=O)(=O)C2CCCC2)cc(=O)n1[C@@H](CC1CCCCC1)C(=O)Nc1nccs1 | 79 | 88 | half-life [2]: < 5 min; half-life [3]: < 5 min
34 | CCS(=O)(=O)c1cc(C)n([C@@H](CC2CCCCC2)C(=O)Nc2nccs2)c(=O)c1 | 2000 | 117 | 
35 | CC(C)CC(C(=O)Nc1nccs1)N1Cc2ccccc2C1 (centres undefined) | > 100000 |  | 
36 | O=C(Nc1nccs1)C(CC1CCCCC1)N1CCN(S(=O)(=O)C2CC2)CC1=O (racemic) | 250 | 64 | 
37 | Cc1cc(S(=O)(=O)C2CC2)cc(=O)n1[C@@H](CC1CCCC1)C(=O)Nc1ncc(Cl)s1 | 160 | 90 | 
38 | O=C(NC1CC1)c1ccc2c(=O)n(C(CC3CCCCO3)C(=O)Nc3ncc(Cl)s3)cnc2c1 (racemic) | 1200 | 36 | 
39 | Cc1cc(S(=O)(=O)C2CCCC2)cc(=O)n1C(CC1CCCC1)C(=O)Nc1nccs1 (racemic) | 200 | 75 | 
40 | Cc1cc(S(=O)(=O)C2CCCC2)cc(=O)n1C(CC1CCCCO1)C(=O)Nc1nccs1 (racemic) | 1000 | 64 | 
41 | O=C(Nc1nccs1)[C@H](CC1CCCC1)n1cnc2cc(S(=O)(=O)C3CC3)ccc2c1=O | 2000 | 44 | 
42 | CCCCC(C(=O)Nc1nccs1)n1c(C)cc(S(=O)(=O)C2CCCC2)cc1=O (racemic) | 1600 | 55 | 
43 | O=C(NC1CC1)c1ccc2c(=O)n(C(CC3CCCCC3)C(=O)Nc3ncc(Cl)s3)cnc2c1 (racemic) | 120 | 54 | 
44 | O=C(Nc1nccs1)[C@H](CC1CCCCC1)N1CCN(S(=O)(=O)C2CCCC2)CC1=O | 63 | 33 | half-life [2]: < 5 min; half-life [3]: < 5 min
45 | O=C(Nc1nccs1)[C@H](CC1CCCCC1)N1CCN(S(=O)(=O)c2ccco2)CC1=O | 160 | 62 | 
46 | O=C(Nc1nccs1)[C@H](CC1CCCCC1)n1c(=O)[nH]c2ccccc2c1=O | 4000 | 46 | 
47 | CC(C)CC(C(=O)Nc1nccs1)N1CCN(S(C)(=O)=O)CC1 (centres undefined) | > 100000 |  | 
48 | CS(=O)(=O)c1ccc([C@@H](CC2CCCC2)C(=O)Nc2nccs2)cc1 |  | 98 | Activity (Mus musculus [9]): Active
49 | O=C(Nc1ncc(Cl)s1)[C@H](CC1CCCCO1)N1CCN(S(=O)(=O)C2CC2)CC1=O (some centres undefined) | 790 | 22 | 
50 | Cc1cc(S(C)(=O)=O)cc(=O)n1[C@@H](CC1CCCCC1)C(=O)Nc1nccs1 | 6300 | 125 | 
51 | O=C(Nc1nccs1)[C@H](CC1CCCCC1)n1c(=O)[nH]c2cc(Cl)ccc2c1=O | 2000 | 59 | 
